Experimental data from ChEMBL document CHEMBL2380254, “Optimization of tocotrienols as antiproliferative and antimigratory leads” (Eur J Med Chem, 2013).

How the values were obtained:
Assay type in all cases: functional
SW-620 = test: Growth inhibition of human SW620 cells assessed as cell growth at 10 uM after 48 hrs by sulforhodamine B assay; details: SW-620, 48 h, read-out: Activity
Summary of the method: (§1)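 Single-dose NCI-60 test at 10 µM. Cells were grown in RPMI 1640 with 5% FBS and 2 mM L-glutamine, preincubated 24 h, with T0 plates TCA-fixed. Exposure was 48 h at 37 °C, 5% CO2. Cells were fixed with cold TCA (final 10%, 4 °C, 60 min), stained with SRB and read at 515 nm. Percent growth was taken relative to T0 and untreated control; negative values denote cell kill.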

MDA-MB-468 = test: Growth inhibition of human MDA-MB-468 cells assessed as cell growth at 10 uM after 48 hrs by sulforhodamine B assay; details: MDA-MB-468, 48 h, read-out: Activity
Summary of the method: (§2)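 Single-dose NCI-60 screen: adherent cells in RPMI 1640 with 5% FBS were exposed to 10 µM for 48 h at 37 °C after a 24 h preincubation. They were fixed in situ with cold TCA (10% final), stained with 0.4% SRB in 1% acetic acid, solubilized in 10 mM Tris base, and read at 515 nm. Percent growth was taken relative to time-zero and control plates.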

[1] = Growth inhibition of human EKVX cells assessed as cell growth at 10 uM after 48 hrs by sulforhodamine B assay; details: read-out: Activity
Summary of the method: (§3)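 NCI-60 single-dose screen at 10 µM: cells in RPMI 1640 with 5% FBS, preincubated 24 h, then exposed 48 h at 37 °C. TCA fixation (16% final for suspension cells), SRB staining, absorbance 515 nm. Percent growth relative to time-zero and untreated control plates; negative values indicate cell kill.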

HOP-92 = test: Growth inhibition of human HOP92 cells assessed as cell growth at 10 uM after 48 hrs by sulforhodamine B assay; details: HOP-92, 48 h, read-out: Activity; summary of the method: as §3
DU-145 = test: Growth inhibition of human DU145 cells assessed as cell growth at 10 uM after 48 hrs by sulforhodamine B assay; details: DU-145, 48 h, read-out: Activity; summary of the method: as §3
ACHN = test: Growth inhibition of human ACHN cells assessed as cell growth at 10 uM after 48 hrs by sulforhodamine B assay; details: read-out: Activity; summary of the method: as §3
BT-549 = test: Growth inhibition of human BT549 cells assessed as cell growth at 10 uM after 48 hrs by sulforhodamine B assay; details: BT-549, 48 h, read-out: Activity; summary of the method: as §3
TK-10 = test: Growth inhibition of human TK10 cells assessed as cell growth at 10 uM after 48 hrs by sulforhodamine B assay; details: TK-10, 48 h, read-out: Activity; summary of the method: as §1
OVCAR-5 = test: Growth inhibition of human OVCAR5 cells assessed as cell growth at 10 uM after 48 hrs by sulforhodamine B assay; details: OVCAR-5, 48 h, read-out: Activity; summary of the method: as §2
[2] = Growth inhibition of human NCI-ADR-RES cells assessed as cell growth at 10 uM after 48 hrs by sulforhodamine B assay; details: read-out: Activity; summary of the method: as §2
COLO 205 = test: Growth inhibition of human COLO205 cells assessed as cell growth at 10 uM after 48 hrs by sulforhodamine B assay; details: COLO 205, 48 h, read-out: Activity; summary of the method: as §3
NCI-H460 = test: Growth inhibition of human NCI-H460 cells after 48 hrs by sulforhodamine B assay; details: NCI-H460, 48 h
Summary of the method: (§4)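 NCI-60 panel cells grown in RPMI 1640 with 5% FBS and 2 mM L-glutamine, seeded at 5000–40,000 cells/well and preincubated 24 h. Five 10-fold dilutions (0.001–100 µM) from DMSO stocks were added for 48 h at 37 °C. Adherent cells were fixed with cold TCA (10% final) for 60 min at 4 °C, stained with 0.4% SRB, and read at 515 nm. GI50 was set where 100×(T−T0)/(C−T0)=50.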

MOLT-4 = test: Growth inhibition of human MOLT4 cells after 48 hrs by sulforhodamine B assay; details: MOLT-4, 48 h
Summary of the method: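 NCI-60 suspension lines in RPMI 1640 with 5% FBS and 2 mM L-glutamine, preincubated 24 h. A five-concentration 10-fold series (0.001–100 µM) was given for 48 h at 37 °C. Settled cells were fixed with 80% TCA (16% final), stained with SRB, and read at 515 nm. GI50 was taken where 100×(T−T0)/(C−T0)=50, with T0 plates fixed at drug addition.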

[3] = Growth inhibition of human NCI-ADR-RES cells after 48 hrs by sulforhodamine B assay; summary of the method: as §4
MDA-MB-435 = test: Growth inhibition of human MDA-MB-435 cells after 48 hrs by sulforhodamine B assay; details: MDA-MB-435, 48 h; summary of the method: as §4
UACC-62 = test: Growth inhibition of human UACC62 cells after 48 hrs by sulforhodamine B assay; details: UACC-62, 48 h
Summary of the method: (§5)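 NCI-60 five-dose screen. Cells were grown in RPMI 1640 with 5% FBS and 2 mM L-glutamine, plated at 5000–40,000 cells/well and incubated 24 h before dosing, with T0 plates TCA-fixed. DMSO stocks were diluted to doses of […] and exposed 48 h at 37 °C, 5% CO2. Cells were fixed with cold TCA (final 10%, 60 min, 4 °C), stained with 0.4% SRB in 1% acetic acid for 10 min, solubilized in 10 mM trizma base and read at 515 nm. GI50 is where 100×(T−T0)/(C−T0)=50.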

KM12 = test: Growth inhibition of human KM12 cells after 48 hrs by sulforhodamine B assay; details: KM12, 48 h
Summary of the method: (§6)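 NCI-60 screen: cells in RPMI 1640 with 5% FBS and 2 mM glutamine, 5000–40,000 cells/well, preincubated 24 h. Five concentrations (10-fold dilutions; 100 to 0.001 µM) applied for 48 h at 37 °C. TCA fixation, SRB stain, absorbance at 515 nm. Time-zero plates included; GI50 where 100×(T−T0)/(C−T0)=50.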

SK-MEL-2 = test: Growth inhibition of human SK-MEL-2 cells after 48 hrs by sulforhodamine B assay; details: SK-MEL-2, 48 h; summary of the method: as §4
U-251 = test: Growth inhibition of human U251 cells after 48 hrs by sulforhodamine B assay; details: U-251, 48 h; summary of the method: as §5
IGROV-1 = test: Growth inhibition of human IGROV1 cells after 48 hrs by sulforhodamine B assay; details: IGROV-1, 48 h; summary of the method: as §6
M14 = test: Growth inhibition of human M14 cells after 48 hrs by sulforhodamine B assay; details: M14, 48 h; summary of the method: as §6
SK-OV-3 = test: Growth inhibition of human SKOV3 cells after 48 hrs by sulforhodamine B assay; details: SK-OV-3, 48 h; summary of the method: as §5
UACC-257 = test: Growth inhibition of human UACC257 cells after 48 hrs by sulforhodamine B assay; details: UACC-257, 48 h; summary of the method: as §5
[4] = Growth inhibition of human Hs 578T cells after 48 hrs by sulforhodamine B assay; summary of the method: as §6

| SMILES | growth at 10 µM (SW-620) | growth at 10 µM (MDA-MB-468) | growth at 10 µM [1] | growth at 10 µM (HOP-92) | growth at 10 µM (DU-145) | growth at 10 µM (ACHN) | growth at 10 µM (BT-549) | growth at 10 µM (TK-10) | growth at 10 µM (OVCAR-5) | growth at 10 µM [2] | growth at 10 µM (COLO 205) | further results |
| --- | --- | --- | --- | --- | --- | --- | --- | --- | --- | --- | --- | --- |
| CC(C)=CCC/C(C)=C/CC/C(C)=C/CC[C@]1(C)CCc2cc(O)c(C)c(C)c2O1 [GAMMA-TOCOTRIENOL] | 110% | 108% | 110% | 92% | 99.7% | 100% | 141% | 122% | 114% | 96.9% | 94.4% | – |
| COc1ccc(CCN2COc3c(C)c(C)c4c(c3C2)CC[C@@](C)(CC/C=C(\C)CC/C=C(\C)CCC=C(C)C)O4)cc1OC | 101% | 95.1% | 94.1% | 106% | 111% | 95.8% | 115% | 105% | 101% | 101% | 86.7% | – |
| CC(C)=CCC/C(C)=C/CC/C(C)=C/CC[C@]1(C)CCc2c3c(c(C)c(C)c2O1)OCN(CCCCCCCCCCO)C3 | 105% | 91.9% | 102% | 93.7% | 67% | 92.6% | 108% | 99.4% | 106% | 99.2% | 100% | – |
| CC(C)=CCC/C(C)=C/CC/C(C)=C/CC[C@]1(C)CCc2c3c(c(C)c(C)c2O1)OCN(CCCCCCO)C3 | -29.4% | -46.7% | – | – | 77% | 68.6% | 119% | 97.9% | 39% | 30.1% | 31.8% | GI50 (NCI-H460): 3.15 µM; GI50 (MOLT-4): 2.92 µM; GI50 [3]: 2.87 µM; GI50 (MDA-MB-435): 2.95 µM; GI50 (UACC-62): 2.67 µM; GI50 (KM12): 2.84 µM; GI50 (SK-MEL-2): 3.27 µM; GI50 (U-251): 2.73 µM; GI50 (IGROV-1): 2.69 µM; GI50 (M14): 3.11 µM; GI50 (SK-OV-3): 2.57 µM; GI50 (UACC-257): 3.45 µM; GI50 [4]: 3.04 µM |
| CC(C)=CCC/C(C)=C/CC/C(C)=C/CC[C@]1(C)CCc2c(CNCCc3ccc(O)cc3)c(O)c(C)c(C)c2O1 | 101% | 104% | 99.8% | 94.6% | 111% | 98.7% | 105% | 113% | 113% | 95% | 106% | – |
| CC(C)=CCC/C(C)=C/CC/C(C)=C/CC[C@]1(C)CCc2c3c(cc(C)c2O1)OCN(CCCCCCCCCCCCO)C3 | 95.2% | 77.4% | 77.6% | – | 85.4% | 91.3% | 114% | 58.4% | 102% | 79.9% | 71.2% | – |
| CC(C)=CCC/C(C)=C/CC/C(C)=C/CC[C@]1(C)CCc2c3c(c(C)c(C)c2O1)OCN(CCCCCCCCCCCCO)C3 | 109% | 106% | 105% | 107% | 109% | 105% | 127% | 108% | 114% | 97.9% | 97.5% | – |
| CC(C)=CCC/C(C)=C/CC/C(C)=C/CC[C@]1(C)CCc2c3c(cc(C)c2O1)OCN(CCCCCCO)C3 | -66.3% | -84.5% | – | – | 10.7% | -39.7% | 41.6% | 88.4% | 33.4% | -64.1% | -79.6% | GI50 (NCI-H460): 0.692 µM; GI50 (MOLT-4): 0.835 µM; GI50 [3]: 1.13 µM; GI50 (MDA-MB-435): 0.967 µM; GI50 (UACC-62): 4.85 µM; GI50 (KM12): 0.609 µM; GI50 (SK-MEL-2): 5.66 µM; GI50 (U-251): 0.536 µM; GI50 (IGROV-1): 1.28 µM; GI50 (M14): 0.979 µM; GI50 (SK-OV-3): 2.62 µM; GI50 (UACC-257): 0.62 µM; GI50 [4]: 0.814 µM |
| CC(C)=CCC/C(C)=C/CC/C(C)=C/CC[C@]1(C)CCc2c3c(c(C)c(C)c2O1)OCN(CCc1ccc(O)cc1)C3 | 48.4% | 88.8% | 93.9% | 87.9% | 107% | 99.8% | 113% | 106% | 111% | 83.6% | 52.1% | – |
| CC(C)=CCC/C(C)=C/CC/C(C)=C/CC[C@]1(C)CCc2c3c(cc(C)c2O1)OCN(CCCCCCCCCCO)C3 | 104% | 83.8% | 87.1% | – | 100% | 99.1% | 102% | 101% | 105% | 99.9% | 79.3% | – |
| COc1ccc(CCNCc2c(O)c(C)c(C)c3c2CC[C@@](C)(CC/C=C(\C)CC/C=C(\C)CCC=C(C)C)O3)cc1OC | 47.2% | 59.1% | 99.3% | 104% | 110% | 97.5% | 118% | 106% | 104% | 91.4% | 5.95% | – |
| CC(C)=CCC/C(C)=C/CC/C(C)=C/CC[C@]1(C)CCc2c3c(c(C)c(C)c2O1)OCN(CCCCCCCCO)C3 | 10.1% | -12.6% | – | – | 73.1% | 79.6% | 109% | 93.5% | 72.8% | 66.6% | 14.9% | GI50 (NCI-H460): 3.25 µM; GI50 (MOLT-4): 3.26 µM; GI50 [3]: 5.5 µM; GI50 (MDA-MB-435): 3.2 µM; GI50 (UACC-62): 2.51 µM; GI50 (KM12): 2.93 µM; GI50 (SK-MEL-2): 3.01 µM; GI50 (U-251): 2.61 µM; GI50 (IGROV-1): 2.88 µM; GI50 (M14): 3.02 µM; GI50 (SK-OV-3): 2.63 µM; GI50 (UACC-257): 2.96 µM; GI50 [4]: 2.61 µM |
